Here are results for five substances from PMC7945681 (Journal of materials chemistry. B, 2020).

The subject of assay [1] is human VCAM1. Nature of the assay: SPR measurement of peptide-VCAM1 binding. Conditions: for ∣ΔΔGB∣: ∣ΔGB,trans – ΔGB,cis∣ from SPR values. In short, it runs like this:
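Peptide-functionalised gold sensor chips, with three sensors per ligand and ligand density measured by variable angle spectroscopic ellipsometry. Chip-bound peptide was conditioned to cis or trans isomer, then exposed to human VCAM1 at 0.01–1 mg mL−1 in PBS. KD was determined for each isomer.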

Assay [2] deals with VCAM1^+ BMECs. The class given is cell-based, human. The conditions noted are these: for co-localization of the cis isomer with anti-VCAM1 antibody: VCAM1^+ BMECs, confocal microscopy.

Regarding “cycloAZOB[G-VHNKQHRP-K*] (sidechain bridge or staple)”, in assay [1], the “∣ΔΔGB∣” value is listed as 1.84. As for “cycloAZOB[G-VHAKQHRN-K*] (sidechain bridge or staple)”, the “KD,trans/KD,cis” value in assay [1] (affinity shift between trans and cis isomers, SPR) is ~ 130. For the same substance, in assay [1], the “∣ΔΔGB∣” value amounted to 2.93. For the same substance, the “binding to BMECs in trans configuration” value in assay [2] (BMEC labelling, fluorescence microscopy) is on record as “negligible binding”. In addition, the “co-localization of the cis isomer with anti-VCAM1 antibody” value in assay [2] is recorded as “clear co-localization”. For the substance “cycloAZOB[G-VHPKQHRS-K*] (sidechain bridge or staple)”, the “∣ΔΔGB∣” value in assay [1] is 2.52. Turning to “cycloAZOB[G-VHAKQHRN-K*]-K(Biotin) (sidechain bridge or staple)”, the “co-localization of the cis isomer with anti-VCAM1 antibody” value in assay [2] is given as “co-localization with anti-VCAM1 antibodies in cis configuration”. “cycloAZOB[G-VHPKQHRP-K*] (sidechain bridge or staple)”: the “∣ΔΔGB∣” value in assay [1] amounted to 1.52.
